Screening data as filed in PubChem.
CAL PDZ FP-1 – blocks peptide binding to human CAL PDZ domain; purified CAL PDZ, TMR-peptide fluorescence polarization, 1 h; inhibition, % at 20 µM; hit rate 0.02% among 330,000; AID 504414;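 active = highest replicate inhibition of at least 40%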
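System: tagged CAL PDZ domain. Schedule: 1 h room-temperature incubation prior to read. Signal: fluorescence polarization (mP). Measure: percent inhibition from loss of millipolarization.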
ALR inh – blocks human ALR sulfhydryl oxidase activity; purified ALR, DTT oxidation, H2O2 HRP-luminol luminescence; inhibition, % (concentration not given with the values); AID 485317; hit rate 3.8% among 290,000;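 active = mean replicate inhibition above about 79%, with every replicate also reaching it, limit read from the data; inconclusive = only one of the two criteria met; inactive = mean below limit and not every replicate reaching it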
Target sequence (P55789 whole entry, looked up): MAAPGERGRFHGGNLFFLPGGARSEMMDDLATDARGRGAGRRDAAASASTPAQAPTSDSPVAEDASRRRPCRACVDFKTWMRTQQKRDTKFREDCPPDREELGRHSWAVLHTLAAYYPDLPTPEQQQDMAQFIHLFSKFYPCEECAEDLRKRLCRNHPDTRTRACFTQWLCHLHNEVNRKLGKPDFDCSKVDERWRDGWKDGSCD
Rtt109 HAT inh – inhibitors of Candida albicans Rtt109/Vps75 histone acetyltransferase | Q5AAJ8 | purified Rtt109/Vps75, ThioGlo CoA-SH fluorescence, 4 h | AID 540336 | hit rate 0.16% among 330,000 | inhibition, % at 34.9 µM;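 active = inhibition of at least 50% in every replicate; inconclusive = best replicate reaches 50% inhibition but some replicates fall short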
Target sequence (Q5AAJ8 whole entry, looked up): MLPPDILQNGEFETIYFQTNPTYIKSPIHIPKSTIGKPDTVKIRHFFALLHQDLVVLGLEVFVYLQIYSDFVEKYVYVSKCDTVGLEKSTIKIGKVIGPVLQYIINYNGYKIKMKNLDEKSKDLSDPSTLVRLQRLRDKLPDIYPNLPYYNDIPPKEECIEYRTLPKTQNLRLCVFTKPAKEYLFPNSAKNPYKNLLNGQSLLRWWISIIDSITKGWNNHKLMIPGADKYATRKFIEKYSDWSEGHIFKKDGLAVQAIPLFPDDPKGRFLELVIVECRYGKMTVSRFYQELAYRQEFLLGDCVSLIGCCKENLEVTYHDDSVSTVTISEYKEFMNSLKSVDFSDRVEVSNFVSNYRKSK
CAL PDZ FP-2 – CAL PDZ (human) peptide binding inhibition | inhibition, % at 24.9 µM | Q9HD26 | AID 602252 | purified CAL PDZ, TMR-peptide fluorescence polarization, 1 h | hit rate 0.92% among 300,000;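 active = mean inhibition of at least 30% with at least half of replicates also reaching 30%; inconclusive = no clear call, values can overlap the other calls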
Dyrk1A ADPGlo – blocks rat Dyrk1A kinase activity; Q63470; ADP-Glo luminescence, NFATc1 peptide; inhibition, % at 12.5 µM; hit rate 0.43% among 310,000; in the data active = inhibition above about 50%
Large screens that a line does not name were inactive. An excerpt weighted towards active compounds, which were near 4.3% of everything screened.

O=C1NC2(CCCCC2)C(=O)N1CC(=O)N(Cc1ccccc1)c1ccccc1	none
CC1CCCCC1NS(=O)(=O)c1ccc2c(c1)CC(=O)N2C (stereo not drawn)	none
COC(CNC(=O)c1coc2nc3ccccc3nc12)OC	none
COCC(=O)N1CCC(Oc2ccc(C(=O)NCCCn3cccn3)cc2)CC1	CAL PDZ FP-2 57.9
COc1ccc(-c2noc(CCCC(=O)Nc3ccc(C(N)=O)cc3)n2)cc1OC	none (no result: ALR inh, CAL PDZ FP-2)
N=C1/C(=C\c2ccc(Br)o2)C(=O)N=C2SC(CC(=O)N3CCCCC3)=NN12	ALR inh 97
N#Cc1ccc(C(=O)N2CCC3CC2c2cc(-c4ccccc4)ccc23)cc1 (stereo not drawn)	none (no result: ALR inh, Dyrk1A ADPGlo)
CCOC(=O)c1cc2c(=O)n3cccc(C)c3nc2n(Cc2ccco2)c1=NC(=O)c1ccc(C)cc1	none (no result: ALR inh)
O=C(Nc1ccccc1Oc1ccccc1)c1cc([N+](=O)[O-])ccc1Cl	none (no result: ALR inh)
COc1cc(/C=C(/C#N)C(=O)Nc2ccc(C)cc2)ccc1Oc1nc(Cl)ncc1F	none
CN1c2ccsc2C(O)=C(C(=S)Nc2ccc(F)c(Cl)c2)S1(=O)=O	none
CCOc1ccc(/C=N/OCC(=O)Nc2cc(S(=O)(=O)N3CCOCC3)ccc2OC)cc1	CAL PDZ FP-2 47 (no result: CAL PDZ FP-1)
CC(C)(C)NC(=O)COC(=O)c1ccc(NC(=O)CC#N)cc1	ALR inh 99, Rtt109 HAT inh inconclusive
Cc1cccc(N(CC(=O)NC2CCCCC2)C(=O)CCCC(=O)Nc2ccccn2)c1	CAL PDZ FP-2 74
CC(C)NC(=O)c1cc(-c2ccc(Br)cc2)on1	none (no result: CAL PDZ FP-2)
Cc1ccc(-n2c(=O)c3c4c(sc3n3c(=S)[nH]nc23)CCC4)cc1	none (no result: CAL PDZ FP-2)
Cc1ccc(OCC(=O)Nc2cccc(O)c2)cc1C	ALR inh 98
O=C(CSC1=NCCS1)Nc1nc2c(s1)CCCC2	ALR inh 99 (no result: CAL PDZ FP-2)
CC(C)Oc1cccc(C(=O)C2CCCN(C(=O)CCn3cnnn3)C2)c1 (stereo not drawn)	CAL PDZ FP-2 77
COc1cc(/C=N/NC(=O)C(C)Nc2n[nH]c(=O)[nH]c2=O)ccc1O (stereo not drawn)	ALR inh 99
Cc1nn(CCc2n[nH]c(=S)n2C)c(C)c1Br	ALR inh 94
CCCCn1c(N)c(N(CCC(C)C)C(=O)c2ccc([N+](=O)[O-])s2)c(=O)[nH]c1=O	none
CCOC(=O)C1CCCN(S(=O)(=O)c2ccc(C)cc2)C1 (stereo not drawn)	none
Cc1ccc(CNC(=O)CSc2nnc(CNC(=O)c3ccccc3)o2)cc1	none (no result: CAL PDZ FP-2, Dyrk1A ADPGlo)
CC(C)COP(=O)(OCC(C)C)C(O)c1ccc(N(C)C)cc1 (stereo not drawn)	ALR inh 92
Cc1cc2nc(-c3ccc(SCc4ccccn4)nc3)[nH]c2cc1C	ALR inh 97.7
COc1ccccc1N1CCN(C(=O)CCSCc2ccccc2F)CC1	ALR inh 95.7
Cc1ccc(S(=O)(=O)N(C)C(C)CCc2ccco2)cc1 (stereo not drawn)	CAL PDZ FP-2 active (no result: ALR inh)
CC(=O)C1C(=O)CC(C)(O)C(C(C)=O)C1c1ccccc1 (stereo not drawn)	none
O=C(Cn1cccn1)N1CCCC(Nc2ccc(F)c(F)c2)C1 (stereo not drawn)	ALR inh 89
O=C(O)CSc1nnc(SCc2cccc3ccccc23)s1	ALR inh 98.3
O=C(CN1C(=O)CCC1=O)NNc1ccc2ccccc2c1	ALR inh 98.4 (no result: CAL PDZ FP-2)
COc1ccccc1/C=C/C=N/n1c(-c2cc(C)[nH]n2)n[nH]c1=S	ALR inh inconclusive
COC(=O)c1ccc(C(=O)N2CCCC(Nc3ccc(F)c(F)c3)C2)cc1 (stereo not drawn)	none
O=C(COc1ccccc1)NC1CCCN(Cc2ccccc2F)C1 (stereo not drawn)	none (no result: CAL PDZ FP-2)
CCOC(=O)c1c(C)[nH]c(C(=O)OCC(=O)Nc2cc(C)c(Cl)cc2OC)c1C	CAL PDZ FP-2 37
NC(=O)c1ccc(NC(=O)CSC(=O)c2ccccc2)cc1	ALR inh 98.5 (no result: Dyrk1A ADPGlo)
Clc1ccc(-c2nc3ccncc3[nH]2)cc1	ALR inh 98.7
COc1ccc(N2CCN(C(=O)CSc3nnc(-c4cccnc4)n3-c3ccccc3)CC2)cc1	ALR inh 94, Rtt109 HAT inh 53
CC(C)(C)c1nnc(SCC(=O)Nc2ccc(N3CCCCC3)cc2)n1N	ALR inh 99 (no result: Dyrk1A ADPGlo)
CC(C)CCNC(=O)C1CCCN(S(=O)(=O)c2ccc3c(c2)CC(C)N3C(=O)C2CC2)C1 (stereo not drawn)	none (no result: Dyrk1A ADPGlo)
CCOC(=O)C(=NCC1CCCO1)NNc1cc(Cl)ccc1Cl (stereo not drawn)	ALR inh 99.0
O=C(CSc1ncn[nH]1)Nc1ccc2c(c1)CCC2	none
COc1ccc(N(C)C(=O)c2oc(=O)c3ccccc3c2-c2ccccc2)c(OC)c1	none
Cc1c(OC(C)C(=O)N[C@H](C(=O)O)c2ccccc2)ccc2c3c(c(=O)oc12)CCCC3 (stereo partly drawn)	ALR inh 96.4
O=C(O)COc1ccccc1/C=N/NC(=O)CSc1nnc(SCc2cccc3ccccc23)s1	ALR inh 96.7
CCC1CCCCN1C(=O)COc1c(Br)cc(Br)c2cccnc12 (stereo not drawn)	none
O=C(c1ccccc1)c1c[nH]c(C(=O)C(Cl)(Cl)Cl)c1	none
Cc1sc(NC(=O)c2ccco2)c(C(=O)c2ccc(Cl)cc2)c1C	ALR inh 97
COc1ccc(-c2csc(=NCCO)n2-c2ccccc2)cc1	ALR inh 99.0, CAL PDZ FP-2 62.2
O=P(C(=NCCO)NO)(N1CCOCC1)N1CCOCC1	none (no result: CAL PDZ FP-1)
CCOC(=O)NC(=O)c1cn(Nc2ccccc2C(F)(F)F)c(=O)[nH]c1=O	none (no result: Dyrk1A ADPGlo)
COc1ccc2cc(C(=O)N3CCCC(Nc4ccc(F)cc4)C3)n(C)c2c1 (stereo not drawn)	none
COc1cccc(CN2CC(C(=O)NCCCCc3ccccn3)CCC2=O)c1 (stereo not drawn)	none
CC(C)(C)NC(=O)NC(=O)COC(=O)c1c(F)cccc1Cl	none
O=c1cnnc(Nc2ccc(Nc3ccccc3)cc2)[nH]1	ALR inh 100
COc1ccc(CC(=O)NC(C)c2ccc3ccccc3c2)cc1 (stereo not drawn)	none (no result: ALR inh, CAL PDZ FP-2)
CSC(=NC#N)N1CCN(c2ccc(Cl)cc2)CC1	ALR inh 97.3
Cc1ccc(C(=O)C2CCN(CC(=O)Nc3ccc(N(C)C)cc3)CC2)cc1	ALR inh 98.1
Cc1ccnc(NC(c2ccccc2O)c2oc(CO)cc(=O)c2O)c1 (stereo not drawn)	ALR inh 98.0
C/C(CC(=O)Nc1ccccc1C)=N\NC(=O)Cc1csc(N)n1	CAL PDZ FP-2 44.0 (no result: ALR inh)
C=CCSC1=N/C(=C\c2ccc3c(c2)OCO3)C(=O)S1	none
Cc1ccc(-c2c(C#N)c(N)nc3c2CCCC3)s1	none
